Test results as given in ChEMBL document CHEMBL4373674, “Structural modification of azolylacryloyl derivatives yields a novel class of covalent modifiers of hemoglobin as potential antisickling agents” (Medchemcomm, 2019).
Activity calls are given as the source filed them. The rule behind the calls is not given here.

How the values were obtained:
[1] = target: T1, Hemoglobin HbA (Homo sapiens) (UniProt P69905+P68871); assay: Drug reactivity against betacys93 in hemoglobin (unknown origin) assessed as betacys93-compound adduct formation at 2 mM incubated for 2 hrs by UPLC-MS analysis relative to control; assay type: protein-complex assay; details: in the assay text read “by DTNB disulfide exchange assay” for “by UPLC-MS analysis”
How it was run: (§1)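 Hb (50 µM in PBS) was reacted with 2 mM compound (final) at room temperature for 2 h or 16 h. Hb was recovered by centrifugation and 10 kDa ultrafiltration, then washed. Samples were incubated in 0.1 M potassium phosphate pH 8.0 with DTNB for 1 h at 25 °C. Hb content was taken from A576 and free thiol from 2-nitrobenzoate at A412 (ε 14 150 M-1 cm-1). Values are the mean of quadruplicates ± SD. % adduct = 100 − available SH from two βCys93.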

[2] = Acute toxicity in Swiss albino mouse assessed as mortality at 2000 mg/kg, po via gavage measured after 24 hrs by OECD 423 guideline based method; assay type: organism-based; details: in vivo
How it was run: (§2)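 Male and female Swiss albino mice (22–27 g, 8–10 weeks) were held at about 23 °C on a 12 h light/dark cycle with free food and water. Dosing was a single oral gavage of a 10% suspension in water with 0.5% Tween 80. Groups of n = 3 received 2000 mg/kg (days 1 and 2) or 5000 mg/kg (day 3). Toxic signs and mortality were watched for 24 h.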

[3] = Acute toxicity in Swiss albino mouse assessed as mortality at 5000 mg/kg, po via gavage measured after 24 hrs by OECD 423 guideline based method; assay type: organism-based; details: in vivo; how it was run: as §2
[4] = target: T1, Hemoglobin HbA (Homo sapiens); assay: Binding affinity to hemoglobin in whole blood (unknown origin) at 2 mM incubated for 24 hrs; assay type: tissue-based
How it was run: (§3)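 Normal whole blood was incubated with 2 mM compound at 37 °C for up to 24 h. Aliquots taken at 1, 2, 4, 8 and 24 h were assessed by oxygen equilibrium curves, with DMSO as vehicle control.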

[5] = target: T1, Hemoglobin HbA (Homo sapiens); assay: Drug reactivity against betacys93 in hemoglobin (unknown origin) assessed as betacys93-compound adduct formation at 2 mM incubated for 16 hrs by UPLC-MS analysis relative to control; assay type: protein-complex assay; details: in the assay text read “by DTNB disulfide exchange assay” for “by UPLC-MS analysis”; how it was run: as §1
[6] = target: T1, Hemoglobin HbA (Homo sapiens); assay: Binding affinity to hemoglobin in whole blood (unknown origin) incubated for 2 hrs; assay type: tissue-based
How it was run: (§4)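 Normal human whole blood at 20% hematocrit was incubated with compound (1 mM and 2 mM final) for 2 h at 37 °C. Hb–O2 affinity was then measured from oxygen equilibrium curves. Runs were done at least in triplicate.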

[7] = target: T1, Hemoglobin HbA (Homo sapiens); assay: Binding affinity to hemoglobin in whole blood (unknown origin) at 1 mM incubated for 2 hrs relative to control; assay type: tissue-based; how it was run: as §4
[8] = Drug reactivity against cysteine in PBS buffer assessed as assessed as cysteine-compound adduct formation at 2 mM incubated for 3 hrs by UPLC-MS analysis relative to control
[9] = target: T1, Hemoglobin HbA (Homo sapiens); assay: Binding affinity to hemoglobin in whole blood (unknown origin) at 2 mM incubated for 2 hrs relative to control; assay type: tissue-based; how it was run: as §4
[10] = Drug reactivity against cysteine in PBS buffer at 2 mM incubated for 3 hrs by UPLC-MS analysis relative to control
[11] = target: T1, Hemoglobin HbA (Homo sapiens); assay: Drug reactivity against betacys93 in hemoglobin (unknown origin) assessed as free SH in betacys93 at 2 mM incubated for 16 hrs by UPLC-MS analysis relative to control; assay type: protein-complex assay; details: in the assay text read “by DTNB disulfide exchange assay” for “by UPLC-MS analysis”; how it was run: as §1
Erythrocyte = assay: Anti-sickling activity in RBC derived from patient homozygous SS at 2 mM […] by microscopic analysis relative to control; assay type: functional, Homo sapiens
[12] = target: T1, Hemoglobin HbA (Homo sapiens); assay: Binding affinity to hemoglobin in whole blood (unknown origin) at 2 mM incubated for 8 hrs; assay type: tissue-based; how it was run: as §3

T1 sequence (P68871 2-147 partner limits assumed): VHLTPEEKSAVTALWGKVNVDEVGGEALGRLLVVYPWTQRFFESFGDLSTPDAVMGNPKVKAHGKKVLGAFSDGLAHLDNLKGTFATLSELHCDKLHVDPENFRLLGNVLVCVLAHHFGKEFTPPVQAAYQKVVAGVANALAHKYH
T1 sequence (P69905 2-142 limits assumed): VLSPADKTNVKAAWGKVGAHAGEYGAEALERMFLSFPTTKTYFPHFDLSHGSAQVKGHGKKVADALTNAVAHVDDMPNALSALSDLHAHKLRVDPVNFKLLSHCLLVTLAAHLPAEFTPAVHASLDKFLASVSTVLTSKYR

| Activity [1] | Activity [4] | Activity [5] | Activity [6] | Activity [7] | Activity [8] | Activity [9] | Activity [10] | Activity [11] | Activity [12] | SMILES | Activity [2] | Activity [3] | Activity (Erythrocyte) |
| --- | --- | --- | --- | --- | --- | --- | --- | --- | --- | --- | --- | --- | --- |
| 11% | – | 30% | Active | 1.9% | – | 4.5% | – | 70% | Active | O=C(O)CCCOc1ccc(C(=O)/C=C/c2ncc[nH]2)cc1Cl | – | – | 2% |
| – | Active | – | Active | 9.9% | 54.9% | 15.2% | 45.1% | – | – | O=C(/C=C/c1ncc[nH]1)c1ccc(OC2CCCCO2)cc1 (configuration not stated) | – | – | 7% |
| 9% | – | 20% | Active | 6.5% | 53.7% | 6.5% | 46.3% | 80% | Active | COc1ccc(C(=O)/C=C/c2ncc[nH]2)cc1OC | – | – | 5% |

More lines, now with the values behind:

| SMILES | Activity [1] | Activity [4] | Activity [5] | Activity [6] | Activity [7] | Activity [8] | Activity [9] | Activity [10] | Activity [11] | Activity [12] | Activity [2] | Activity [3] | Activity (Erythrocyte) |
| --- | --- | --- | --- | --- | --- | --- | --- | --- | --- | --- | --- | --- | --- |
| COc1ccc(C(=O)/C=C/c2ncc[nH]2)cc1 | 11% | Active | 37% | Active | 8.2% | 77% | 11.8% | 23% | 63% | – | Non-Toxic | Toxic | 9% |
| O=C(/C=C/c1ncc[nH]1)c1ccccc1 | 10% | Active | 21% | Active | 7% | 19.6% | 11.3% | 80.4% | 79% | – | – | – | 7% |
